Here are results for 28 compounds from ChEMBL document CHEMBL1149787, “Synthesis and cannabinoid activity of 1-substituted-indole-3-oxadiazole derivatives: novel agonists for the CB1 receptor” (Eur J Med Chem, 2008).

Activity calls are given as the source filed them. The calls are words filed in the database; no cut-off is given here.

In assay [1] the target is Cannabinoid receptor 1 (Mus musculus) (UniProt P47746). Nature of the assay: Agonist activity at CB1 receptor in electrically-stimulated Swiss mouse vas deferens at 1.0 uM. The class given is functional, tissue-based. Put shortly:
(§1)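 Electrically stimulated mouse vas deferens. Prostatic end tied between parallel field electrodes, epididymal end attached to an isometric force transducer. Tissue stretched by 0.5 g force, equilibrated 10 min, then stimulated with trains of three pulses (4 Hz, 0.5 ms, 100 V) every 20 s. Effect taken as % decrease of pre-drug twitch force; single concentrations expressed relative to vehicle.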

In assay [2] the target is T1, Cannabinoid receptor 2 (Rattus norvegicus) (UniProt Q9QZN9).
T1 sequence (whole entry): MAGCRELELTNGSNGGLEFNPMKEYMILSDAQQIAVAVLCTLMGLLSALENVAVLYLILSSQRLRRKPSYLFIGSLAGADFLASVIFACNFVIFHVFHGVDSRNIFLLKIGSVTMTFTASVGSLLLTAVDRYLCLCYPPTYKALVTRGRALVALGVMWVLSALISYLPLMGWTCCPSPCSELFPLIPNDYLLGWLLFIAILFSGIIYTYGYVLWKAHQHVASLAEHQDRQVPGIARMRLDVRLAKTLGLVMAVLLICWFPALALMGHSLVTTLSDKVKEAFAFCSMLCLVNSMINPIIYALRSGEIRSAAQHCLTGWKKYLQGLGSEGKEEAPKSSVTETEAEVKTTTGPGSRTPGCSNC
The experiment in a line: Displacement of [3H]WIN-55212-2 from CB2 receptor in Sprague-Dawley rat spleen membrane at 10 uM. The class given is cell membranes. A digest of the protocol: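 Spleen membranes from Sprague Dawley rats (supernatant spun at 23,800g, pellet kept) in tris-HCl pH 7.4 with MgCl2 and EGTA. 30.0 µg protein per tube with 1.0 mg/mL BSA, 0.2 nM [3H]WIN-55,212-2 and test drug, triplicate, 30 °C for 90 min. Nonspecific binding defined with 1.0 µM unlabelled WIN-55,212-2. Filtration, scintillation counting, nonlinear regression; means of at least four estimates.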
(Loss of bound radioactivity is the signal in a displacement assay; it reports binding, not function.)

For assay [3], the target named is Cannabinoid receptor 1 (Rattus norvegicus, UniProt P20272). Nature of the assay: (§2) Displacement of [3H]SR141716A from CB1 receptor in Sprague-Dawley rat cerebellum membrane. The class given is tissue-based.
Chain of Cannabinoid receptor 1 (Rattus norvegicus, UniProt P20272) (P20272 whole entry): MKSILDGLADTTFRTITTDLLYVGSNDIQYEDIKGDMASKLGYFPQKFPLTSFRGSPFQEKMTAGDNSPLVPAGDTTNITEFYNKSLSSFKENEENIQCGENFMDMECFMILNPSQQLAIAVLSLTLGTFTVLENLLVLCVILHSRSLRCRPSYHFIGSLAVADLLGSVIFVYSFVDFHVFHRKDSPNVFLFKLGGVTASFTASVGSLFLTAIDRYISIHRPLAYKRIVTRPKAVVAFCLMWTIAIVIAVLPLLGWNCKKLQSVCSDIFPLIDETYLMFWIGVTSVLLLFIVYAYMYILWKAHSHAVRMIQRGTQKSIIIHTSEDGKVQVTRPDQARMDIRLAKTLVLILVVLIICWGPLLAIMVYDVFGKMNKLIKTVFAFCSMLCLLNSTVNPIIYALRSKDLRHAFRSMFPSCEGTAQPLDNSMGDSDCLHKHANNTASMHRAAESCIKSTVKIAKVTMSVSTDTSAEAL
Assay [4] in a line: Selectivity for CB2 receptor over CB1 receptor.
Assay [5] deals with Cannabinoid receptor 2 (Homo sapiens, UniProt P34972). The experiment in a line: Activity at CB2 receptor.
Chain of Cannabinoid receptor 2 (Homo sapiens, UniProt P34972) (P34972 whole entry): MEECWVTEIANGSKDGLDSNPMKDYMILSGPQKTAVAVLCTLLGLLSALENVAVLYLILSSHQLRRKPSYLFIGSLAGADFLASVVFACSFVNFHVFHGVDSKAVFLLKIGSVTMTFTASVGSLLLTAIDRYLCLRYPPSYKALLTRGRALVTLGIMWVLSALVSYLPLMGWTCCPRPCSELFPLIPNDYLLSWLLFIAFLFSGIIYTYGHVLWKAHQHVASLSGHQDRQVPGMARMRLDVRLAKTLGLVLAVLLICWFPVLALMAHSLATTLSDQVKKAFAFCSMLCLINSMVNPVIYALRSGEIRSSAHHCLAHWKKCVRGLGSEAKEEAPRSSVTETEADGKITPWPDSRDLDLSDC
Assay [6] deals with Cannabinoid receptor 1 (Rattus norvegicus) (UniProt P20272). The description is as §2. The class given is tissue-based.
Chain of Cannabinoid receptor 1 (Rattus norvegicus) (P20272 whole entry): as the sequence (P20272 whole entry) above
For assay [7], the target named is Cannabinoid receptor 1 (Homo sapiens, UniProt P21554). Nature of the assay: Agonist activity at CB1 receptor. In kind it is functional.
Chain of Cannabinoid receptor 1 (Homo sapiens, UniProt P21554) (P21554 whole entry): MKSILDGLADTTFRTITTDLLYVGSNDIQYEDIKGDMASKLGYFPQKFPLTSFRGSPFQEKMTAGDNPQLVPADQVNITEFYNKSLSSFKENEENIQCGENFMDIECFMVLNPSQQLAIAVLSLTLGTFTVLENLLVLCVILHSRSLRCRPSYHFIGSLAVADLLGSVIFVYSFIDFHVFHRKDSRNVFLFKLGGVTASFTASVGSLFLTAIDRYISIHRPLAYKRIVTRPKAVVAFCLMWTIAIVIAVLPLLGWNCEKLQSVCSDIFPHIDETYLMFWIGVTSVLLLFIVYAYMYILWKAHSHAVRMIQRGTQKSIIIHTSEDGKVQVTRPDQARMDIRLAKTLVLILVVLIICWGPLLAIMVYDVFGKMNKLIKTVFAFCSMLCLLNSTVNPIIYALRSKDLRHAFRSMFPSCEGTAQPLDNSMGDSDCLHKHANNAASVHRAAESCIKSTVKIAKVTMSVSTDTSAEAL
The target in assay [8] is T1, Cannabinoid receptor 2 (Rattus norvegicus). Nature of the assay: (§3) Displacement of [3H]WIN-55212-2 from CB2 receptor in Sprague-Dawley rat spleen membrane. In kind it is cell membranes.
The target in assay [9] is Cannabinoid receptor 1 (Mus musculus) (UniProt P47746). Nature of the assay: Agonist activity at CB1 receptor in electrically-stimulated Swiss mouse vas deferens. The class given is functional, tissue-based. A digest of the protocol:
as §1

Assay [10] deals with T2, Cannabinoid receptor 2 (Rattus norvegicus, UniProt Q9QZN9).
T2 sequence (Q9QZN9 whole entry): T1 sequence (whole entry)
Described as §3. In kind it is cell membranes.

Chain of Cannabinoid receptor 1 (Mus musculus) (P47746 whole entry): as the sequence (P20272 whole entry) above, with E95D counted along it

The term inhibition denotes the drop in the measured response relative to a control, in per cent. For the compound `c1ccc2cc(Cc3noc(-c4cn(CCN5CCCC5)c5ccccc45)n3)ccc2c1`, the inhibition in assay [1] was 78.6%.

Broadly, the IC50 is the concentration that inhibits the measured activity by half. Turning to `c1ccc(-c2ccc(-c3noc(-c4cn(CCN5CCOCC5)c5ccccc45)n3)cc2)cc1`, the values for the inhibition in assay [2] and in assay [1] were 14% and 11.4%, respectively. For the same compound, the concentration for half-maximal inhibition (IC50) at Cannabinoid receptor 1 [3] came out at 1.52 µM.

For the compound `CC(=O)Oc1cn(CCN2CCOCC2)c2ccccc12`, in assay [1], the inhibition amounted to 81.8%.

Consider `COc1ccc2c(c1)c(CCN1CCOCC1)c(C)n2C(=O)c1cccc(Cl)c1Cl`, for which the Selectivity ratio in [4] turned out to be 160.

What is called Ki is a dissociation constant, usually derived from enzyme kinetics or from competition with a known ligand. Read a low Ki as a stronger hold on the target. In the case of `Cc1c(CCN2CCOCC2)c2ccccc2n1C(=O)c1cccc2ccccc12`, the Selectivity ratio in [4] turned out to be 160. The affinity at Cannabinoid receptor 2 [5] corresponds to a Ki of 8.5 nM.

With `c1ccc(Cc2noc(-c3cn(CCN4CCOCC4)cn3)n2)cc1`, the outcome in [6] was inactive. Besides, the inhibition in [1] turned out to be 46.8%.

For the compound `CCOC(=O)CCCCn1cc(-c2nc(Cc3ccc4ccccc4c3)no2)c2ccccc21`, the inhibition in assay [1] was found to be 41.6%.

`COc1ccc(C(=O)c2c3n(c4ccccc24)C(CN2CCOCC2)CC3)cc1` (stereo unspecified): the IC50 at Cannabinoid receptor 1 [7] is 0.32 nM.

In the case of `O=C(Cn1cc(-c2nc(-c3ccccc3)no2)c2ccccc21)N1CCOCC1`, the inhibition in assay [1] is -5.29%. Also, in [8], the outcome was inactive.

On Cannabinoid receptor 1 [3], `c1ccc(Cc2noc(-c3cn(CCN4CCCCC4)c4ccccc34)n2)cc1` showed a half-maximal inhibitory concentration (IC50) of 5.6 µM. Moreover, in assay [9], the agonist potency (pEC50) came to 5.6.

`O=C(O)CCCCn1cc(-c2nc(Cc3ccc4ccccc4c3)no2)c2ccccc21`: in assay [1], the inhibition was found to be 53.6%.

`COc1ccc(Cc2noc(-c3cn(CCN4CCOCC4)c4ccccc34)n2)cc1`: the inhibition in assay [1] is 39.2%.

As for `Brc1ccc(Cc2noc(-c3cn(CCN4CCOCC4)c4ccccc34)n2)cc1`, the IC50 at Cannabinoid receptor 1 [3] stood at 6.2 µM. In addition, the inhibition in [1] is 58%.

In the case of `COc1ccc(C(=O)c2c(C)n(CCN3CCOCC3)c3ccccc23)cc1` [PRAVADOLINE], at Cannabinoid receptor 1 [7], the IC50 came to 453 nM.

For `O=C(c1nc(Cc2ccccc2)no1)c1cn(CCN2CCOCC2)c2ccccc12`, the inhibition in [1] came to 22.4%.

`c1ccc(CCc2noc(-c3cn(CCN4CCOCC4)c4ccccc34)n2)cc1` had a half-maximal inhibitory concentration (IC50) at Cannabinoid receptor 1 [3] of 6.8 µM. For the same compound, the inhibition in assay [1] was determined as 90%.

Regarding `c1ccc(Cc2noc(-c3cn(CCN4CCCC4)c4ccccc34)n2)cc1`, the agonist potency (pEC50) in assay [9] is 7.2.

`Clc1ccccc1Cc1noc(-c2cn(CCN3CCOCC3)c3ccccc23)n1` registered a 50% inhibitory concentration (IC50) on Cannabinoid receptor 1 [3] of 7.4 µM. Further, the inhibition in [1] was determined as 95%.

With `O=C(c1nc(-c2ccccc2)no1)c1cn(CCN2CCOCC2)c2ccccc12`, the inhibition in assay [1] was found to be 44.3%. For the same compound, the outcome in assay [8] was inactive.

`c1csc(Cc2noc(-c3cn(CCN4CCOCC4)c4ccccc34)n2)c1`: the IC50 on Cannabinoid receptor 1 [3] was found to be 6.8 µM. The inhibition in assay [1] was 81%.

At Cannabinoid receptor 1 [3], `O=C1NC(Cn2cc(-c3nc(Cc4ccccc4)no3)c3ccccc32)CO1` (stereo unspecified) had an IC50 of 6.1 µM. In addition, the inhibition in assay [1] is 15.8%.

Regarding `CCCCC(C)(C)c1cc(O)c2c(c1)OC(C)(C)[C@H]1CC=C(CO)C[C@H]21`, at Cannabinoid receptor 1 [3], the 50% inhibitory concentration (IC50) came to 3.22 µM.

As for `c1ccc(Cc2noc(-c3cn(CCN4CCOCC4)c4ccccc34)n2)cc1`, the IC50 at Cannabinoid receptor 1 [3] turned out to be 2.62 µM; at Cannabinoid receptor 2 [10] it was 1100 nM. For the same compound, the agonist potency (pEC50) in assay [9] was found to be 7.

`CCCCCn1cc(-c2nc(Cc3ccccc3)no2)c2ccccc21` registered an IC50 on Cannabinoid receptor 1 [3] of 8.8 µM. Further, in [1], the inhibition was determined as 100%.

For `c1ccc(-c2noc(-c3cn(CCN4CCOCC4)c4ccccc34)n2)cc1`, the figures for the half-maximal inhibitory concentration (IC50) on Cannabinoid receptor 1 [3] and on Cannabinoid receptor 2 [10] were 0.25 µM and 4030 nM, respectively. The agonist potency (pEC50) in assay [9] was found to be 6.47.

On to `c1ccc2cc(Cc3noc(-c4cn(CCN5CCOCC5)c5ccccc45)n3)ccc2c1`, for which the inhibition in assay [1] was determined as 95.6%.

For `O=C(Cn1cc(-c2nc(Cc3ccccc3Cl)no2)c2ccccc21)N1CCOCC1`, the outcome in assay [6] was inactive.

On to `O=C(Cn1cc(-c2nc(Cc3ccccc3)no2)c2ccccc21)N1CCOCC1`, for which the inhibition in [1] came out at 17%. Further, in assay [8], the result was inactive.
